Consider ten compounds from ChEMBL document CHEMBL5150022, “Small Molecule Inhibitors of Lymphocyte Perforin as Focused Immunosuppressants for Infection and Autoimmunity” (J Med Chem, 2022).

Where “and” joins values, the source holds several entries; their conditions need not be identical. Equal entries are not always repeated.

The nature of data set [1]: Cytotoxicity against human Natural killer cells at 20 uM. Particulars: natural killer cell.
Data set [2] is described as follows: Cytotoxicity against human Natural killer cells assessed as reduction in cell viability at 20 uM.
Data set [3] can be described thus: Mutagenicity in Salmonella typhimurium TA100 by AMES test. It counts as toxicity, Salmonella enterica subsp. enterica serovar Typhimurium.
For data set [4], the target named is T1, Perforin-1 (Homo sapiens) (UniProt P14222).
T1 sequence (whole entry): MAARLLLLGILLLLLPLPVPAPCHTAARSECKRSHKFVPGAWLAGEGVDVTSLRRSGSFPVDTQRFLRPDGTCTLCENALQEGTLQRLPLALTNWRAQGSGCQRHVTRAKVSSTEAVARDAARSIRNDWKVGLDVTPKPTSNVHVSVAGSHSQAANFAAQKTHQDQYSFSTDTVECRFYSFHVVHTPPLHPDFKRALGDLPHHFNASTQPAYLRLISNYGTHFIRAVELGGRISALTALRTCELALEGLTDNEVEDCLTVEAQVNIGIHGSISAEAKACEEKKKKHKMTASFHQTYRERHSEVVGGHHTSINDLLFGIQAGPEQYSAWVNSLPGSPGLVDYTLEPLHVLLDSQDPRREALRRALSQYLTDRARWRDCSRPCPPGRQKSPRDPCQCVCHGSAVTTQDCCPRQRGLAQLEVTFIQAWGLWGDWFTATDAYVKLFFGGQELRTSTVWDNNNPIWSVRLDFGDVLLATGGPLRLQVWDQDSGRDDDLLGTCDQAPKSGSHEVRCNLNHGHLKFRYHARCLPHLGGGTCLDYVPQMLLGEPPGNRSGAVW
The experiment in a line: Inhibition of Perforin-1 in human Jurkat cells at 20 uM incubated for 4 hrs relative to control. It counts as cell-based.

The nature of data set [5]: Inhibition of Perforin-1 in sheep red blood cells incubated for 30 mins. It counts as cell-based, Ovis aries. Particulars: rbc. Put shortly: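 Recombinant mouse perforin-mediated lysis of sheep red blood cells, read as turbidity change by absorbance at 650 nm. Compounds first tested at a single 20 μM point, then at 100, 20, 4, 0.8 and 0.16 μM to give IC₅₀. Hits were rechecked with 0.1% BSA.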

Data set [6] concerns the target T2, Perforin-1 (Mus musculus) (UniProt P10820).
T2 sequence (whole entry): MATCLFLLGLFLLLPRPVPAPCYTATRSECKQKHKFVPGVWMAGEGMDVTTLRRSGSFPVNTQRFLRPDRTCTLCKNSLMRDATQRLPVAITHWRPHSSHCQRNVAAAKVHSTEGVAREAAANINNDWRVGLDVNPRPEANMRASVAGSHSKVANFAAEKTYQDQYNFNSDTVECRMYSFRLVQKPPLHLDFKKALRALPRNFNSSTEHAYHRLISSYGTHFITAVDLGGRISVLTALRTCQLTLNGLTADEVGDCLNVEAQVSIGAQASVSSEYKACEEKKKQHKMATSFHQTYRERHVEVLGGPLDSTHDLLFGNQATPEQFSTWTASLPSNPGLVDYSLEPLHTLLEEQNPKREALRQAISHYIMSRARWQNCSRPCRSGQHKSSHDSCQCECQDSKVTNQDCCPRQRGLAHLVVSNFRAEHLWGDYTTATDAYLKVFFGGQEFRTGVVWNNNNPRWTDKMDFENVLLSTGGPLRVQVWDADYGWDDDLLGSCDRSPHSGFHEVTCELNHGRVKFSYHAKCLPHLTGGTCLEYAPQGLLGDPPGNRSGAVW
The experiment in a line: Inhibition of mouse Perforin-1 in Natural killer cell at 20 uM relative to control.

Data set [7] in a line: Antiproliferative activity against human KHYG-1 at 20 uM incubated for 20 mins. It counts as functional.
Data set [8] addresses Beta-secretase 1 (Homo sapiens) (UniProt P56817). The experiment in a line: Inhibition of BACE1 (unknown origin) at 1 uM relative to control.
Another data set deals with Acetylcholinesterase (Homo sapiens, UniProt P22303). In words: Inhibition of AChE (unknown origin).
Acetylcholinesterase, sequence (P22303 whole entry): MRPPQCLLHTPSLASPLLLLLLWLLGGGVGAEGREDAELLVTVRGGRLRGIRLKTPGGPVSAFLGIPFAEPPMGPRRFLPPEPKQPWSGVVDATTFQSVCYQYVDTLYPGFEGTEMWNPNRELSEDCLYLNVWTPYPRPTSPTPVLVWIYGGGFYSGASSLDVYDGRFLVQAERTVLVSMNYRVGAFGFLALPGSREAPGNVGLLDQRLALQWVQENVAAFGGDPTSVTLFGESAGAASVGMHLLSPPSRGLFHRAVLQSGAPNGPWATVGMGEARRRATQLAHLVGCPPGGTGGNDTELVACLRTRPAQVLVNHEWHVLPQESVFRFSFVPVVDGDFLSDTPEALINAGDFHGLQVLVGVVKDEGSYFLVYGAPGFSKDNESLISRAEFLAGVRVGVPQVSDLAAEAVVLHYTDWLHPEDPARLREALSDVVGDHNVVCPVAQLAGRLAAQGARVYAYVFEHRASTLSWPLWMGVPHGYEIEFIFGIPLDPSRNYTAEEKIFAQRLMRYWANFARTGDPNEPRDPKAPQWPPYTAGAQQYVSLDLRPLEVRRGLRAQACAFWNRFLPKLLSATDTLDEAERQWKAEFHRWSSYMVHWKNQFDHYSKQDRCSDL
The subject of data set [9] is Brain. In words: Anti-neuroinflammation in LPS-induced mouse brain assessed as reduction in prostaglandin E2 production at 250 microg/kg administered for 3 days. The data set is classed as functional. Also noted: scale not given: the % may be the effect or the level left. Particulars: dose 250 µg/kg; time 3 day.
The subject of data set [10] is Brain. The experiment in a line: Anti-neuroinflammation in LPS-induced mouse brain assessed as reduction in caspase-3/7 production at 250 microg/kg administered for 3 days. It counts as functional. On the set-up: scale not given: the % may be the effect or the level left. Particulars: dose 250 µg/kg; time 3 day.
Data set [11] can be described thus: Reversal of Perforin-1 dependent NK-cell mediated graft rejection in human KHYG-1 cells assessed as reduction in perforin-1 activity at 90 mg/kg for 24 days relative to control. It counts as functional. Also noted: scale not given: the % may be the effect or the level left. Particulars: time 24 day.
Data set [12] can be described thus: Elimination half life in mouse plasma at 10 to 160 mg/kg, po measured for 24 hrs. The data set is classed as ADME, organism-based. Particulars: dose 10-160 mg/kg, read-out: beta t1/2 (converted).
Data set [13] addresses T1, Perforin-1 (Homo sapiens). In words: Inhibition of Perforin-1 in human KHYG-1 cells assessed as unbound concentration. The data set is classed as cell-based. Put shortly:
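KHYG1 NK cell killing of ⁵¹Cr-labelled K562 targets; IC₉₀ determined. Compound binding to proteins in the assay medium was measured and used to estimate the unbound IC₉₀.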

The nature of data set [14]: Toxicity in C57BL/6 mouse assessed as animal survival at 100 mg/kg, po measured for 2 days. The data set is classed as organism-based. Particulars: in vivo, time 2 day, read-out: Activity.
Data set [15] can be described thus: Toxicity in C57BL/6 mouse assessed as effect on aspartate transaminase level at 100 mg/kg, po measured for 2 days. The data set is classed as organism-based. Particulars: in vivo, 48 h, time 2 day.
The nature of data set [16]: Plasma protein binding in mouse. The data set is classed as ADME, cell-free. Particulars: read-out: PPB (converted).
Data set [17] in a line: Stability in mouse plasma incubated for 24 hrs by HPLC analysis. The data set is classed as ADME, cell-free. Particulars: read-out: Stability. In a few lines: (§1)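 Compound incubated in human or mouse plasma at 37 °C for 24 h; parent remaining quantified by HPLC.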
Data set [18] in a line: Stability in human plasma incubated for 24 hrs by HPLC analysis. It counts as ADME, cell-free. Particulars: read-out: Stability. In a few lines:
as §1

The target in data set [19] is T1, Perforin-1 (Homo sapiens). The experiment in a line: Inhibition of Perforin-1 in human Natural killer cells at 20 uM incubated after 24 hrs relative to control. It counts as cell-based. Particulars: Natural killer cell, time 4.0 hrs, in the assay text read “after 4 hrs” for “after 24 hrs”. In a few lines:
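Human KHYG1 NK cells plus medium coincubated with inhibitor at 20 μM final, or 5 μM in one case. ⁵¹Cr-labelled K562 leukaemia targets added; lysis measured by ⁵¹Cr release after 4 h. Effector NK cell viability measured 24 h later.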

Beta-secretase 1 (Homo sapiens), sequence (P56817 whole entry): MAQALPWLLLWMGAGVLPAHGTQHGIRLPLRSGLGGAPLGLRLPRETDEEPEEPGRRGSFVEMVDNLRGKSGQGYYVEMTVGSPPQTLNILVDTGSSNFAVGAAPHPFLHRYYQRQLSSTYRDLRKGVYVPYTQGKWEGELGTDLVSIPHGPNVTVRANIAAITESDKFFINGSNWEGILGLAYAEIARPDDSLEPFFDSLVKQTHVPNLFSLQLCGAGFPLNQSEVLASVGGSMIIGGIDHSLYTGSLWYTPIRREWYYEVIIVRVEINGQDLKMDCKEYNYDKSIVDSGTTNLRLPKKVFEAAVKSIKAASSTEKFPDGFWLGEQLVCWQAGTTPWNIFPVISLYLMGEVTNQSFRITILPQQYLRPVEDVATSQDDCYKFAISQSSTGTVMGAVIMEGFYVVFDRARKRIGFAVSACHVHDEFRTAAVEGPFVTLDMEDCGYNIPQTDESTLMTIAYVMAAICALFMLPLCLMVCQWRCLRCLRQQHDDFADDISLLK

Regarding `NC(=O)c1ccc(-c2ccc(-c3ccc4c(c3)COC4=O)s2)cn1`, the Activity in data set [1] turned out to be 80%; in data set [2], 82%.

As to `Cc1cc2c(c(=S)[nH]1)C(=O)O/C2=C\c1ccc(C)o1`, the IC50 (commonly the concentration at which inhibition is half-maximal) in data set [3] was found to be 3.4 µM; in [5] it was 9.7 µM. Also, the inhibition (commonly how much of the control response was suppressed) in data set [4] was found to be 100%.

In data set [4], `O=C1NC(=S)N/C1=C/c1ccc(-c2ccc3c(c2)COC3=O)o1` returned an inhibition of 99%. For the same compound, inhibition in data set [5] was half-maximal at 7.2 µM (IC50).

On to `O=C1NC(=S)N/C1=C/c1ccc(-c2ccc3c(c2)CCNC3=O)s1`, for which the inhibition in [6] was determined as 60%; in data set [4] it was 98%. This compound displayed an IC50 in data set [5] of 14.7 µM.

In the case of `Cc1cc2c(c(=S)[nH]1)C(=O)O/C2=C\c1cc2ccccc2s1`, the inhibition in data set [4] turned out to be 63%. In data set [7], this compound yielded an Activity of 89%. The compound also had an IC50 in data set [5] of 0.97 µM.

Regarding `O=C1OCc2cc(-c3ccc(-c4ccc(CO)cc4)s3)ccc21`, in [8], the inhibition was determined as 72%. The same compound returned a half-inhibitory concentration (IC50) on Acetylcholinesterase of 8 µM. For the same compound, the Activity with Brain [9] was 55%; in the data set with Brain [10], 63%.

Turning to `COc1ncc(-c2ccc(-c3cnc4c(c3)CN(C)C4=O)s2)cc1NS(=O)(=O)c1ccc(F)cc1F`, the Activity in [11] is on record as 66%.

For the compound `CN1Cc2cc(-c3ccc(-c4cncc(NS(=O)(=O)c5ccccc5[N+](=O)[O-])c4)s3)ccc2C1=O`, in [12], the half-life is 2.4 h. Also, in data set [13], the IC90 – broadly, the point of the concentration-response curve where the effect stands at 90% – was 0.77 µM. Moreover, the survival at 48 h in [14] is 100%. Also, the Activity in data set [15] stood at 60%. In data set [16], the fraction unbound is 0.002.

For `CNC(=O)c1ccc(-c2c(C#N)c(N)n3c(nc4ccccc43)c2C#N)cc1`, the inhibition in data set [4] came to 91%. In data set [7], this compound gave an Activity of 84%. Moreover, the midpoint of inhibition in data set [5], the IC50, lay at 1.04 µM.

`NC(=O)c1ccc(-c2ccc(-c3ccc4c(c3)COC4=O)s2)cc1`: the remaining at 24 h was found to be 75% in data set [17] and 46% in data set [18]. Besides, the Activity in data set [1] was 38% and 63%; in [2] it was 90%; in data set [7], 70%. The inhibition in data set [19] is 63%; in [4], 52%. Half-maximal inhibition in data set [5] (IC50) required 13.2 µM.
